Measurements reported in ChEMBL document CHEMBL4823316, “Synthesis and evaluation of squaramide and thiosquaramide inhibitors of the DNA repair enzyme SNM1A” (Bioorg Med Chem, 2021).
Calls of active or inactive are those of the source. The rule behind the calls is not given here.

What was measured:
[1] = molecular target: T1, DNA cross-link repair 1A protein (Homo sapiens) (UniProt Q6PJP8); test: Inhibition of SNM1A (unknown origin) assessed as reduction in oligonucleotide digestion at 1 mM using 21mer fluorescent oligonucleotide as substrate preincubated for 5 mins followed by substrate addition and measured after 1 hr by PAGE analysis; details: time 65.0 min
T1 sequence (whole entry): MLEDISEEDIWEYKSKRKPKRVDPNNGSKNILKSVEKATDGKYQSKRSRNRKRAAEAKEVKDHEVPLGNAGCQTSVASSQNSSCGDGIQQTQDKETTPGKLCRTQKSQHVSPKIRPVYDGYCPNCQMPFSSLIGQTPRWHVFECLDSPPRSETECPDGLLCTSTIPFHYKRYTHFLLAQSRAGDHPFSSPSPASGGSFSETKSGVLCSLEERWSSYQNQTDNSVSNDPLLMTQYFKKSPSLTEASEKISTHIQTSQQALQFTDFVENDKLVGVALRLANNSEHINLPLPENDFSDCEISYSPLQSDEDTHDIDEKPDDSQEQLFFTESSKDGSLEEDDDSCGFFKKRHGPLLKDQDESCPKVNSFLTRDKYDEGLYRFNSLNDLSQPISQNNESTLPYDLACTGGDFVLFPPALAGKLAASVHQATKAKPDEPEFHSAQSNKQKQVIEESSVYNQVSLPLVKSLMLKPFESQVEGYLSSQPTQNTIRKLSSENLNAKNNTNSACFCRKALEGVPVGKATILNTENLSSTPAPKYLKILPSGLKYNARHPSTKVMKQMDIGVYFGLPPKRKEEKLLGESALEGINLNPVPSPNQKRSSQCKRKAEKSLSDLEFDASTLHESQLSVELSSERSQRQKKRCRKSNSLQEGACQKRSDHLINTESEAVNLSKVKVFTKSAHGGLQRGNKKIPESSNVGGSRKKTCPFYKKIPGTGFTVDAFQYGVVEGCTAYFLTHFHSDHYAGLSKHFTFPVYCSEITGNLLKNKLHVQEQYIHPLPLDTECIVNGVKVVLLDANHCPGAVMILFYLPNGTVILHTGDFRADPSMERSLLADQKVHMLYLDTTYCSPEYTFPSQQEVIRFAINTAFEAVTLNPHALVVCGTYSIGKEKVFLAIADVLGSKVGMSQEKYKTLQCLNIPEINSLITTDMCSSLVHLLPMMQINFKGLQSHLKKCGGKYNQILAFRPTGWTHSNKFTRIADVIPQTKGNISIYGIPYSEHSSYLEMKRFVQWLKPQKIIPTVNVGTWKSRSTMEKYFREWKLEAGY

[2] = Metal chelating activity assessed as Zn2+-compound complex formation by measuring equilibrium constant measured at 2:1 compound to metal ion ratio by UV-Vis titration based analysis
Summary of the method: (§1)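 Compounds in MeCN titrated with Zn(ClO₄)₂ and followed by UV–Vis. Binding constants for 1:1, 1:2 and 2:1 ligand–metal species were derived by global non-linear regression, comparing two- and three-species models. Described as qualitative.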

[3] = Metal chelating activity assessed as Zn2+-compound complex formation by measuring equilibrium constant measured at 1:1 compound to metal ion ratio by UV-Vis titration based analysis; summary of the method: as §1
[4] = Metal chelating activity assessed as Zn2+-compound complex formation by measuring equilibrium constant measured at 1:2 compound to metal ion ratio by UV-Vis titration based analysis; summary of the method: as §1
[5] = molecular target: T2, DNA cross-link repair 1A protein (Homo sapiens, UniProt Q6PJP8); test: Inhibition of SNM1A (unknown origin) by real time fluorescence assay
T2 sequence (Q6PJP8 whole entry): T1 sequence (whole entry)
Summary of the method: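 Real-time fluorescence assay of SNM1A exonuclease activity used to derive IC₅₀ from a concentration series. Unmodified thymidine run as control. Error bars from 6 independent repeats.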

[6] = molecular target: T1, DNA cross-link repair 1A protein (Homo sapiens); test: Inhibition of SNM1A (unknown origin) assessed as reduction in oligonucleotide digestion at 333 uM using 21mer fluorescent oligonucleotide as substrate preincubated for 5 mins followed by substrate addition and measured after 1 hr by PAGE analysis; details: time 65.0 min

| SMILES | inhibition [1] | other results |
| --- | --- | --- |
| CCN(CC)c1c(N[C@H]2C[C@H](n3cc(C)c(=O)[nH]c3=O)O[C@@H]2CO)c(=S)c1=S | Active |  |
| Cc1cn([C@H]2C[C@H](O)[C@H](CNc3c(N[C@H]4C[C@H](n5cc(C)c(=O)[nH]c5=O)O[C@@H]4CO)c(=S)c3=S)O2)c(=O)[nH]c1=O | Active |  |
| Cc1cn([C@H]2C[C@H](O)[C@@H](CNc3c(O)c(=O)c3=O)O2)c(=O)[nH]c1=O | inactive |  |
| CCN(CC)c1c(NC[C@H]2O[C@@H](n3cc(C)c(=O)[nH]c3=O)C[C@@H]2O)c(=S)c1=S |  | Kb [2]: 1.2 10^6/M; Kb [3]: 6.8 10^5/M; Kb [4]: 1.7 10^2/M |
| Cc1cn([C@H]2C[C@H](Nc3c(O)c(=O)c3=O)[C@@H](CO)O2)c(=O)[nH]c1=O |  | Kb [2]: 3.2 10^6/M; Kb [3]: 4 10^4/M |
| Cc1cn([C@H]2C[C@H](O)[C@@H](CO)O2)c(=O)[nH]c1=O [DOXRIBTIMINE] | inactive | IC50 [5]: Not Active |
| Cc1cn([C@H]2C[C@H](O)[C@@H](CNc3c(NCCO)c(=O)c3=O)O2)c(=O)[nH]c1=O | inactive |  |
| CCN(CC)c1c(NC[C@H]2O[C@@H](n3cc(C)c(=O)[nH]c3=O)C[C@@H]2O)c(=O)c1=O | inactive |  |
| Cc1cn([C@H]2C[C@H](Nc3c(N(C)O)c(=O)c3=O)[C@@H](CO)O2)c(=O)[nH]c1=O | Active | inhibition [6]: Active; Kb [3]: 3 10^4/M; Kb [4]: 6.6 10^1/M |
| CCOc1c(NC[C@H]2O[C@@H](n3cc(C)c(=O)[nH]c3=O)C[C@@H]2O)c(=O)c1=O | inactive |  |
| Cc1cn([C@H]2C[C@H](O)[C@@H](CNc3c(Nc4ccccc4O)c(=O)c3=O)O2)c(=O)[nH]c1=O | inactive |  |
| CN(O)c1c(N[C@H]2[C@@H](O)[C@H](n3ccc(=O)[nH]c3=O)O[C@@H]2CO)c(=O)c1=O | Active |  |
